Results as given in ChEMBL document CHEMBL1140923, “Discovery of imidazo[1,2-b]thiazole derivatives as novel SIRT1 activators” (J Med Chem, 2009).

Legend:
[1] = target: T1, NAD-dependent protein deacetylase sirtuin-1 (Homo sapiens) (UniProt Q96EB6); assay: Activation of human SIRT1 expressed in Escherichia coli BL21Start assessed as concentration required to increase 50% enzyme activity by mass spectrometry assay
T1 sequence (whole entry): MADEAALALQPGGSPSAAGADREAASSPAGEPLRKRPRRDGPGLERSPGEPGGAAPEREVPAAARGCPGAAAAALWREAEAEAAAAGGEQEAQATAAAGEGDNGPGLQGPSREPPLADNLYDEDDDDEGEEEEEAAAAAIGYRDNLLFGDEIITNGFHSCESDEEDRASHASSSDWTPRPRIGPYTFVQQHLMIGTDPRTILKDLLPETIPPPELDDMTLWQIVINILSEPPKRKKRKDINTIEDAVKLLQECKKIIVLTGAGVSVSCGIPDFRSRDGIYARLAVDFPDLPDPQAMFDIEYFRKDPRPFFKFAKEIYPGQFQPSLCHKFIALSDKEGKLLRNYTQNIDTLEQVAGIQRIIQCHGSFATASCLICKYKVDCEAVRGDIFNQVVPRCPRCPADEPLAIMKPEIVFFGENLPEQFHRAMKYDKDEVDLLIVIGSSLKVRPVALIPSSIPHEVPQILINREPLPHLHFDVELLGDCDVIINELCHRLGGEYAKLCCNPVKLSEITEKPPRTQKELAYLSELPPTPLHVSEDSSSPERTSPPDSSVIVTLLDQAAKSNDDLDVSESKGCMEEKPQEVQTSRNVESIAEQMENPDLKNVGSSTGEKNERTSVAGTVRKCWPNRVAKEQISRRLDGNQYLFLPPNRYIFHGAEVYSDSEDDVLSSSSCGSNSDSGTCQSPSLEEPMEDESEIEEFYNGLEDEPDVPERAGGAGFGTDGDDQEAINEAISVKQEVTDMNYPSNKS
In short: (§1)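 Truncated SIRT1 was expressed in E. coli BL21Start (DE3) and purified on Ni2+ chelate. Reaction: 10 nM enzyme, 0.5 µM biotinylated, fluorophore-tagged p53-derived 20-mer acetyl-lysine peptide and 120 µM NAD+, in 50 mM Tris-acetate pH 8 with NaCl, KCl, MgCl2, 5 mM DTT and 0.05% BSA; DMSO vehicle; 25 min at 25 °C. Stopped with formic acid/nicotinamide; acetylated versus deacetylated peptide read by mass spectrometry. EC1.5 is the concentration raising activity by 50%, the mean of three titration curves.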

[2] = target: T1, NAD-dependent protein deacetylase sirtuin-1 (Homo sapiens); assay: Activation of human SIRT1 expressed in Escherichia coli BL21Start assessed as maximum activation of enzyme activity by mass spectrometry assay; in short: as §1
[3] = Solubility in water; type: physicochemical
[4] = Solubility in buffer at pH 7.4 by HPLC method; type: physicochemical
In short: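 Kinetic solubility was measured in pH 7.4 buffer by HPLC.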

[5] = Metabolic stability in mouse microsomes assessed as half life; type: ADME, Microsome
[6] = Metabolic stability in human microsomes assessed as half life; type: ADME, Microsome
[7] = Oral bioavailability in C57BL/6 mouse at 100 mg/kg; type: ADME, organism-based; conditions: in vivo
In short: (§2)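 Male C57BL/6 mice (18-22 g; 3 per dose group per time point), given 100 mg/kg po as the hydrochloride salt in 2% HPMC + 0.2% DOSS, or 10 mg/kg iv by tail vein in 10% ethanol/40% polyethylene glycol/50% H2O. Plasma was taken at 5, 30, 120 and 360 min after dosing and drug levels were measured.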

[8] = Cmax in C57BL/6 mouse at 100 mg/kg, po or 10 mg/kg, iv; type: ADME, organism-based; conditions: in vivo; in short: as §2
[9] = Terminal half life in C57BL/6 mouse at 100 mg/kg, po or 10 mg/kg, iv; type: ADME, organism-based; conditions: in vivo, read-out: beta t1/2 (converted); in short: as §2
[10] = AUC in C57BL/6 mouse at 100 mg/kg, po or 10 mg/kg, iv; type: ADME, organism-based; conditions: plasma; in short: as §2

Activity [1]	Activity [2]	Compound	other results
24 µM	253%	O=C(Nc1ccccc1-c1cn2c(CN3CCNCC3)csc2n1)c1cc2ccccc2s1	
6.9 µM	380%	O=C(Nc1ccccc1-c1cn2c(CN3CCNCC3)csc2n1)c1ccc2occc2c1	
0.68 µM	301%	O=C(Nc1ccccc1-c1cn2c(CN3CCNCC3)csc2n1)c1cnc2ccccc2c1	
6.2 µM	619%	COc1ccc(C(=O)Nc2ccccc2-c2cn3c(CN4CCNCC4)csc3n2)cc1F	
45 µM	208%	O=C(Nc1ccccc1-c1cn2c(CN3CCNCC3)csc2n1)c1cccc2cccnc12	
2.1 µM	662%	COc1cc(F)cc(C(=O)Nc2ccccc2-c2cn3c(CN4CCNCC4)csc3n2)c1	
4.9 µM	332%	O=C(Nc1ccccc1-c1cn2c(CN3CCNCC3)csc2n1)c1ccc2c(c1)OCO2	
0.61 µM	381%	O=C(Nc1ccccc1-c1cn2c(CN3CCNCC3)csc2n1)c1cc2ccccc2o1	
25 µM	322%	O=C(Nc1ccccc1-c1cn2c(CN3CCNCC3)csc2n1)c1ccccc1	
0.51 µM	808%	O=C(Nc1ccccc1-c1cn2c(CN3CCNCC3)csc2n1)c1cccc(SC(F)F)c1	
3.7 µM	928%	COc1cccc(C(=O)Nc2ccccc2-c2cn3c(CN4CCNCC4)csc3n2)c1	
0.9 µM	665%	O=C(Nc1ccccc1-c1cn2c(CN3CCNCC3)csc2n1)c1cccc(OC(F)(F)F)c1	
4.5 µM	406%	COc1ccc(C(=O)Nc2ccccc2-c2cn3c(CN4CCNCC4)csc3n2)cc1OC	

The remaining lines, values behind:

Compound	Activity [1]	Activity [2]	other results
COc1cc(C(=O)Nc2ccccc2-c2cn3cc(CN(C)C)sc3n2)cc(OC)c1OC	4.8 µM	295%	
COc1cc(C(=O)Nc2ccccc2-c2cn3c(CN(C)C)csc3n2)cc(OC)c1OC	1.9 µM	270%	
O=C(Nc1ccccc1-c1cn2c(CN3CCNCC3)csc2n1)c1ccc2ccccc2n1	0.99 µM	440%	
Oc1ccc(/C=C/c2cc(O)cc(O)c2)cc1	48 µM	250%	
COc1ccc(C(=O)Nc2ccccc2-c2cn3c(CN4CCNCC4)csc3n2)c(OC)c1	31 µM	197%	
COc1cc(C(=O)Nc2cccc(-c3cn4ccsc4n3)c2)cc(OC)c1OC	7.5 µM	380%	
O=C(Nc1ccccc1-c1cn2c(CN3CCNCC3)csc2n1)c1cnccn1	1.7 µM	270%	
O=C(Nc1ccccc1-c1cn2c(CN3CCNCC3)csc2n1)C1CCCC1	130 µM	383%	
COc1cc(C(=O)Nc2ccccc2-c2cn3cc(CN4CCNCC4)sc3n2)cc(OC)c1OC	3.2 µM	257%	
COc1cc(C(=O)Nc2ccccc2-c2cn3c(CN4CCNCC4)csc3n2)cc(OC)c1OC	1.8 µM	271%	solubility [3]: > 10000 µg/mL; solubility [4]: > 100 µM; half-life [5]: > 5 h; half-life [6]: 1.87 h; bioavailability [7]: 40%; Cmax [8]: 14 µM; half-life [9]: 6 h; AUC [10]: 45000 ng·h/mL
COc1cc(C(=O)Nc2cccc(-c3nc4ncccc4o3)c2)cc(OC)c1OC	11 µM	388%	
O=C(Cc1ccccc1)Nc1ccccc1-c1cn2c(CN3CCNCC3)csc2n1	14 µM	130%	
COc1cc(C(=O)Nc2ccccc2-c2cn3ccsc3n2)cc(OC)c1OC	2.5 µM	272%	solubility [3]: < 100 µg/mL; half-life [5]: 0.0833 h; half-life [6]: 0.167 h
